Reference: publication PMC6447837 (Cancer Science, 2019)

How the values were obtained:
MDA‐MB‐436 = assay: MTT antiviability assay; type: cell-based; settings: Homo sapiens, MDA-MB-436, 72 h
MV4‐11 = settings: MV4‐11, Leukemia; mean ± SD; ref Zhang et al (2016) 35; cited from earlier work
[1] = test system: Miapaca‐2 metastatic model; assay: Experimental metastasis assay; type: in vivo, NOD‐SCID mice; settings: 40 mg/kg/d
Summary of the method: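 Miapaca‑2 cells (5 × 10⁶) were injected into the tail vein of 5‑ to 6‑week‑old female NOD‑SCID mice. Mice were randomized immediately into 5 groups of 6 and given test compound p.o. at 20 or 40 mg/kg, comparators, or vehicle. […] Kaplan–Meier analysis used a log rank test against control.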

FOSL1 = assay: Western blot, FOSL1 expression in intact cells; type: cell-based, human; settings: 12 hours
MCF‐7 = assay: MTT antiviability assay; type: cell-based; settings: Homo sapiens, MCF7, 72 h
Bxpc‐3 cells [2] = assay: EdU incorporation; type: cell-based, human; settings: 24 hours
Summary of the method: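 Cells were seeded overnight at 5000-8000 per well in 96-well plates, then exposed to test compound for 24 h. Cells were then incubated with EdU followed by Hoechst, using a commercial kit per manufacturer's instructions. EdU marks proliferating cells and Hoechst marks nuclei. The read-out was the percentage of EdU-positive cells, as mean of n = 3 with SD.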

Aspc‐1 cells [3] = assay: Wound healing assay; type: cell-based, human; settings: 18 hours
SMMC7721 = settings: SMMC7721, Hepatocarcinoma; ref Zhang et al (2016) 35; cited from earlier work
STAT3 = assay: Western blot, STAT3 phosphorylation; type: cell-based, human; settings: Aspc‐1 and Bxpc‐3 cells, 12 hours
Summary of the method: (§1)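 Aspc-1 and Bxpc-3 cells were grown overnight in complete medium and treated with test compound for 12 h. Cells were lysed in RIPA buffer and protein was quantified. Lysates were run on SDS-PAGE and transferred to PVDF, then blocked 2 h in TBS-T with 5% non-fat milk. Blots were probed for pAKT Ser473, pERK Thr202/Tyr204, pSTAT3 Tyr705, the matching total proteins and β-actin. Detection was by enhanced chemiluminescence.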

PC‐9 = settings: PC‐9, Lung cancer; mean ± SD; ref Zhang et al (2016) 35; cited from earlier work
L929 = settings: L929, Mouse fibroblast (normal cell line); ref Zhang et al (2016) 35; cited from earlier work
HCC1937 = settings: HCC1937, Triple negative breast cancer; mean ± SD; ref Zhang et al (2016) 35; cited from earlier work
Bxpc‐3 cells [4] = assay: Wound healing assay; type: cell-based, human; settings: 18 hours
LO2 = settings: LO2, Human hepatic cells (normal cell line); ref Zhang et al (2016) 35; cited from earlier work
Lyn = Lyn (Homo sapiens, UniProt P07948); assay: Radiometric kinase IC50 assay; type: biochemical
Chain of Lyn (P07948 whole entry): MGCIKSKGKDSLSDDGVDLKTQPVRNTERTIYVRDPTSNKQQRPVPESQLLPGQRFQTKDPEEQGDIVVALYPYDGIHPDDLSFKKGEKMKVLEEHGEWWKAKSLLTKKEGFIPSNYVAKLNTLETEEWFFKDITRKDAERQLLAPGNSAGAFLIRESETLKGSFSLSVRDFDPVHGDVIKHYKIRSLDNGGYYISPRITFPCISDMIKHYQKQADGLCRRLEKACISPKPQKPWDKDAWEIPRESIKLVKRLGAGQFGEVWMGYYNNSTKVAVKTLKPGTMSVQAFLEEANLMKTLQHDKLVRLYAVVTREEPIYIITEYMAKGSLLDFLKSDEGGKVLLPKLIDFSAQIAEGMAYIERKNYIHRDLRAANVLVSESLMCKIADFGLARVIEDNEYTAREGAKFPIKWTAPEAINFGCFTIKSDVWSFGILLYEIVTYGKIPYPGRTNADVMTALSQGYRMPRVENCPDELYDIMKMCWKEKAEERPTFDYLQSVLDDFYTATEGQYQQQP

Aspc‐1 xenograft = assay: Subcutaneous xenograft model; type: in vivo, NOD‐SCID mice; settings: Aspc‐1 model
Summary of the method: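 Female NOD‑SCID mice bearing s.c. right‑flank tumors (5 × 10⁶–1 × 10⁷ cells injected) were randomized at 100–200 mm³ (6–7 per group). They received test compound in 25% PEG400/5% DMSO/water by oral gavage once daily for 18 days, or vehicle. Tumors were measured by caliper every 3 days, with volume = length × width² × 0.5.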

HPAC = assay: MTT antiviability assay; type: cell-based; settings: Homo sapiens, 72 h
MDA‐MB‐415 = settings: MDA‐MB‐415, Breast cancer; ref Zhang et al (2016) 35; cited from earlier work
ZR‐75‐1 = settings: ZR‐75‐1, Breast cancer; ref Zhang et al (2016) 35; cited from earlier work
KG‐1a = assay: MTT antiviability assay; type: cell-based; settings: Homo sapiens, 72 h
ERK = assay: Western blot, ERK phosphorylation; type: cell-based, human; settings: Aspc‐1 and Bxpc‐3 cells, 12 hours
Summary of the method: as §1

PANC‐1 = assay: MTT antiviability assay; type: cell-based; settings: Homo sapiens, PANC-1, 72 h
CFPAC = assay: MTT antiviability assay; type: cell-based; settings: Homo sapiens, 72 h
AKT = assay: Western blot, AKT phosphorylation; type: cell-based, human; settings: Aspc‐1 and Bxpc‐3 cells, 12 hours
Summary of the method: as §1

Aspc‐1 cells [5] = assay: Transwell invasion assay; type: cell-based, human
Summary of the method: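 Inserts were precoated with polymerized collagen type I. Cells were seeded on the insert bottom in serum‑free medium with serial dilutions of test compound or vehicle, with 10% FBS medium in the lower chamber. After one day, cells were stained with calcein‑AM and optical sections taken at 10‑μm intervals. Invasion was scored as cells moving >20 μm into collagen; n = 3, mean with SD.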

Src = assay: Immunohistochemistry of xenograft tumor tissues; type: in vivo, NOD‐SCID mice; settings: Aspc‐1 and Bxpc‐3 models; LY‐1816 and dasatinib 40 mg/kg/d p.o., gemcitabine 80 mg/kg/wk; IHC
NCI‐N87 = assay: MTT antiviability assay; type: cell-based; settings: Homo sapiens, NCI-N87, 72 h
Bxpc‐3 = assay: MTT antiviability assay; type: cell-based; settings: Homo sapiens, BXPC-3, 72 h
Fyn = Fyn (Homo sapiens, UniProt P06241); assay: Radiometric kinase IC50 assay; type: biochemical
Chain of Fyn (P06241 whole entry): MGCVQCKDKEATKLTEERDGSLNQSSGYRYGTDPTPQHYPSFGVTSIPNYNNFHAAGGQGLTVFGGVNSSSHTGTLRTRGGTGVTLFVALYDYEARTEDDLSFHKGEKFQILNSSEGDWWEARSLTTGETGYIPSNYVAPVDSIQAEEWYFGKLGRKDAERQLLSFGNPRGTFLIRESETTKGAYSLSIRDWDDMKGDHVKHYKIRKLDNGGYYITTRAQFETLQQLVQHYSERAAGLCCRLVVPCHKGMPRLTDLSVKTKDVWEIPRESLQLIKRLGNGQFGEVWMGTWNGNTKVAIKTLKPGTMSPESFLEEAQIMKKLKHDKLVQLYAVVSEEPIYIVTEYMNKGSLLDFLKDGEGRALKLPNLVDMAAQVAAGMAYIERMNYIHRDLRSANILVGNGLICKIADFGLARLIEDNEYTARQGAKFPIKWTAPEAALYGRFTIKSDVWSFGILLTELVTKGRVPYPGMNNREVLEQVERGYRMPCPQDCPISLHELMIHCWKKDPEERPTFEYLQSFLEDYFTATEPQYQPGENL

COLO‐205 = assay: MTT antiviability assay; type: cell-based; settings: Homo sapiens, COLO 205, 72 h
HepG2 = settings: HepG2, Hepatocarcinoma; ref Zhang et al (2016) 35; cited from earlier work

## Cc1ccc(NC(=O)c2ccc(C)c(C(F)(F)F)c2)cc1C#Cc1nn(C2CCC(O)CC2)c2ncnc(N)c12 (stereo not drawn) [LY‐1816, N‐(3‐((4‐amino‐1‐(4‐hydroxycyclohexyl)‐1H‐pyrazolo[3,4‐d]pyrimidin‐3‐yl)ethynyl)‐4‐methylphenyl)‐4‐methyl‐3‐(trifluoromethyl)benzamide]
MDA‐MB‐436
  IC50: > 10000 nM
MV4‐11
  IC50: 138 ± 15 nM
[1]
  mice alive at day 105: 33%
FOSL1; 10 PDAC cell lines
  FOSL1 expression: downregulated the FOSL1 expression
FOSL1; HT29 and HCT116 cells
  FOSL1 expression: relatively weak potency
MCF‐7
  IC50: > 10000 nM
Bxpc‐3 cells [2]
  DNA replication (EdU): dose‐dependently suppress the DNA replication
Aspc‐1 cells [3]
  cell migration: dose‐dependently reduced cell migration
SMMC7721
  IC50: > 10000 nM
STAT3
  phosphorylation of STAT3: significantly inhibit STAT3 phosphorylation
PC‐9
  IC50: 152 ± 41 nM
L929
  IC50: > 10000 nM
HCC1937
  IC50: 455 ± 87 nM
Bxpc‐3 cells [4]
  cell migration: dose‐dependently reduced cell migration
LO2
  IC50: > 10000 nM
Lyn
  IC50: 4 nM
Aspc‐1 xenograft; 40 mg/kg daily, orally, 18 days
  tumor‐inhibition rate: > 90%
Aspc‐1 xenograft; LY‐1816 20 or 40 mg/kg/d p.o., dasatinib 40 mg/kg/d p.o., gemcitabine 80 mg/kg once a week
  antitumor activity: dose‐dependent tumor inhibitory activities
HPAC
  IC50: 45 ± 4 nM
MDA‐MB‐415
  IC50: ~10000 nM
ZR‐75‐1
  IC50: ~10000 nM
KG‐1a
  IC50: > 10000 nM
ERK
  phosphorylation of ERK: very weak or no impact on the phosphorylation of ERK and AKT
PANC‐1
  IC50: 123 ± 15 nM
CFPAC
  IC50: 96 ± 60 nM
AKT
  phosphorylation of AKT: very weak or no impact on the phosphorylation of ERK and AKT
Aspc‐1 cells [5]
  cell invasion: significantly suppressed the invasion
Src
  phosphorylation of Src in tumor tissues: evidently reduced the phosphorylation of Src and STAT3
NCI‐N87
  IC50: 147 ± 44 nM
Bxpc‐3
  IC50: 58 ± 11 nM
Fyn
  IC50: 6 nM
COLO‐205
  IC50: 17 ± 1 nM
HepG2
  IC50: > 10000 nM
